pIC50, pKi: −log10 of the molar value. Calls of active or inactive are those of the source. The rule behind the calls is not given here.
Assays:
[1] = target: Muscarinic acetylcholine receptors; M2 & M3 (Homo sapiens) (UniProt P20309+P08172); test: Selectivity for human muscarinic M2 receptor over muscarinic M3 receptor (unknown origin); assay type: protein assay
[2] = target: Muscarinic acetylcholine receptor M2 and M4 (Homo sapiens) (UniProt P08173+P08172); test: Selectivity for human muscarinic M2 receptor over muscarinic M4 receptor (unknown origin); assay type: protein assay
[3] = target: Muscarinic acetylcholine receptors; M1 & M2 (Homo sapiens) (UniProt P11229+P08172); test: Selectivity for human muscarinic M2 receptor over muscarinic M1 receptor (unknown origin); assay type: protein assay
[4] = target: T1, Muscarinic acetylcholine receptor M2 (Homo sapiens) (UniProt P08172); test: Antagonist activity at muscarinic M2 receptor (unknown origin) at 100 uM by acetylcholine titration assay; details: filed as antagonist
T1 sequence (whole entry): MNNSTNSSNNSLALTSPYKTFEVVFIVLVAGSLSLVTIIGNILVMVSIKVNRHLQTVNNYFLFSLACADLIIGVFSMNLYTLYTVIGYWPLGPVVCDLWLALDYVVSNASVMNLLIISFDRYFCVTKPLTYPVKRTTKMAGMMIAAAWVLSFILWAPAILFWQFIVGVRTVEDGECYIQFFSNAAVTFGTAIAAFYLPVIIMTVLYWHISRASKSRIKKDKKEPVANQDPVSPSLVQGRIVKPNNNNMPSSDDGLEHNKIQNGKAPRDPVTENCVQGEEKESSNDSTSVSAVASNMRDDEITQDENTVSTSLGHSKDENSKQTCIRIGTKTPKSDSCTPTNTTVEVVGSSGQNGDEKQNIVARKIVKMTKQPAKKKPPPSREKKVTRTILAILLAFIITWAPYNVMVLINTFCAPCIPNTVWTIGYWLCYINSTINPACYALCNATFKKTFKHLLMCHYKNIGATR
Outline: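 Acetylcholine titration curves were run in a radioligand binding format, without and with test ligand at 100 μM. A rightward shift of the ACh curve was taken to indicate negative allosteric modulation, and no shift to indicate orthosteric antagonism.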

[5] = target: T2, Muscarinic acetylcholine receptor M4 (Homo sapiens, UniProt P08173); test: Displacement of [3H]-NMS from muscarinic M4 receptor (unknown origin) expressed in CHO-K1 cell membranes assessed as inhibition constant by radioligand competition analysis; set-up: species or system Cell membrane
T2 sequence (P08173 whole entry): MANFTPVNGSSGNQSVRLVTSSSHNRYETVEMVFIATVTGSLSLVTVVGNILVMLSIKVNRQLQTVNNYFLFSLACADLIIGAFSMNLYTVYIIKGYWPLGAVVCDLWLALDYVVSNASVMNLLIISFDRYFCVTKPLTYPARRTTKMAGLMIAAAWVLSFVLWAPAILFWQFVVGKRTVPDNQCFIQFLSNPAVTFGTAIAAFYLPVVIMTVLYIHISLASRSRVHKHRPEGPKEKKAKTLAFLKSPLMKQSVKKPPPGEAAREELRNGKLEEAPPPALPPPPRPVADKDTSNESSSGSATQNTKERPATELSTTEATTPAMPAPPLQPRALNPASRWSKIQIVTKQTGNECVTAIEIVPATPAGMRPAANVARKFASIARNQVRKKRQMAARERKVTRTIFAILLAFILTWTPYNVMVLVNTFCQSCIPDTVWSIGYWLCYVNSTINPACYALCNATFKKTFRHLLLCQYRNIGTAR
Outline: (§1)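 Inhibition constants came from radioligand competition binding. Acetylcholine and atropine were included as positive controls for competitive binding. Values are given as mean ± SEM.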

[6] = target: Muscarinic acetylcholine receptor M3 (Homo sapiens, UniProt P20309); test: Displacement of [3H]-NMS from muscarinic M3 receptor (unknown origin) expressed in CHO-K1 cell membranes assessed as inhibition constant by radioligand competition analysis; set-up: species or system Cell membrane; outline: as §1
Chain of Muscarinic acetylcholine receptor M3 (P20309 whole entry): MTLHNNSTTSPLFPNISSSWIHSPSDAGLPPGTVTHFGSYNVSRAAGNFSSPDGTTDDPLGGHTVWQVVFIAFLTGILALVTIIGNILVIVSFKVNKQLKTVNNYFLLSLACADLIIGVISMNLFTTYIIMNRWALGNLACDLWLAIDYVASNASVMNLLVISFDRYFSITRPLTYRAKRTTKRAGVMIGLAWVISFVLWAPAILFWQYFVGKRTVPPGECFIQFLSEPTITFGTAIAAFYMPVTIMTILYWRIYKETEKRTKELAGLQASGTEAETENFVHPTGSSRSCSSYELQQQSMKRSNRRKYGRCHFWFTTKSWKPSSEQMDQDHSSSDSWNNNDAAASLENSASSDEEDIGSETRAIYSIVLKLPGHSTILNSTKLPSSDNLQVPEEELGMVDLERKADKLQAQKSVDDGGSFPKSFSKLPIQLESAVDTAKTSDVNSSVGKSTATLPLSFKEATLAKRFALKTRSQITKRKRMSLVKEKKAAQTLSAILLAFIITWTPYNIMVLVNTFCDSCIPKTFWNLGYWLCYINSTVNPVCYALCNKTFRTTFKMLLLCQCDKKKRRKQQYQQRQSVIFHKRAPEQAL

[7] = target: T3, Muscarinic acetylcholine receptor M2 (Homo sapiens, UniProt P08172); test: Displacement of [3H]-NMS from muscarinic M2 receptor (unknown origin) expressed in CHO-K1 cell membranes assessed as inhibition constant by radioligand competition analysis; set-up: species or system Cell membrane
T3 sequence (P08172 whole entry): T1 sequence (whole entry)

[8] = target: T4, Muscarinic acetylcholine receptor M1 (Homo sapiens, UniProt P11229); test: Displacement of [3H]-NMS from muscarinic M1 receptor (unknown origin) expressed in CHO-K1 cell membranes assessed as inhibition constant by radioligand competition analysis; set-up: species or system Cell membrane; outline: as §1
T4 sequence (P11229 whole entry): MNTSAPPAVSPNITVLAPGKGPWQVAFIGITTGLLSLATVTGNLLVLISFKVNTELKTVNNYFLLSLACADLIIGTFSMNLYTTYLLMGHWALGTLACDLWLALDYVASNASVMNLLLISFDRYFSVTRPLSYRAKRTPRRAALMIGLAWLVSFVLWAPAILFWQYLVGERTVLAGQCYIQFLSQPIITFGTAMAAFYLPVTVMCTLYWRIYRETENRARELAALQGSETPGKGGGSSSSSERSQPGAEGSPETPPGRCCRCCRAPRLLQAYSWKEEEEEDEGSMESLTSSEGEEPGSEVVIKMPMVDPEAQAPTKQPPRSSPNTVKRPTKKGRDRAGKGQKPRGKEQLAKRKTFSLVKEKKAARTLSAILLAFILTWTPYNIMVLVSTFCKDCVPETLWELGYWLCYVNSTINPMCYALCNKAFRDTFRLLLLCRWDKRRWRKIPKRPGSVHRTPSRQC

[9] = target: T3, Muscarinic acetylcholine receptor M2; test: Antagonist activity at human muscarinic M2 receptor expressed in CHO cells co-expressing Galpha15 assessed as inhibition of acetylcholine-induced calcium mobilization relative to acetylcholine; assay type: functional, cell-based

Chain of Muscarinic acetylcholine receptors; M2 & M3 (Homo sapiens) (P20309 whole entry, looked up, one chain of several): as the sequence (P20309 whole entry) above

- Ratio [1]: > 250
- Ratio [2]: 30
- Ratio [3]: 8
- Activity [4]: Active
- pKi [5]: 4.74
- pKi [6]: < 4.00
- pKi [7]: 6.21
- pKi [8]: 5.31
- pIC50 [9]: 6.32
Compound: O=C(CCN1CCCc2ccccc21)Nc1cccc2cccnc12

From ChEMBL document CHEMBL4673268, “The optimization of a novel selective antagonist for human M muscarinic acetylcholine receptor” (Bioorg Med Chem Lett, 2020)
